Nine compounds from ChEMBL document CHEMBL4706590, “Design and characterization of cereblon-mediated androgen receptor proteolysis-targeting chimeras” (Eur J Med Chem, 2020) can be followed below.

As usually defined, the CC50 is the concentration at which the toxic effect on the cells reaches its halfway point.

The target in data set [1] is T1, Protein cereblon/Androgen receptor (Homo sapiens, UniProt P10275+Q96SW2). Briefly: Protac activity at CRBN/AR in human LNCaP cells assessed as AR degradation at 10 uM by Western blotting analysis relative to control. The format is cell-based. The method in brief:
(§1)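 LNCaP (IMDM) or 22RV1 (RPMI 1640) cells with 10% FBS at 37 °C, 5% CO2, treated with DMSO vehicle as control. Cells lysed in RIPA buffer (50 mM Tris-HCl pH 7.5, 150 mM NaCl, 1% Triton X-100, 0.1% SDS, 0.5% deoxycholate, protease inhibitors). Protein quantified by Bradford assay. Immunoblotted for AR with tubulin as loading control, HRP chemiluminescence detection.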

The target of data set [2] is T1, Protein cereblon/Androgen receptor. The data set is described as follows: Protac activity at CRBN/AR in human LNCaP cells assessed as AR degradation at 0.1 uM by western blotting analysis relative to control. The format is cell-based. The method in brief:
as §1
Background: A western blot detects proteins with antibodies after separation by electrophoresis.

A further data set has as its system VCaP. Briefly: Antiproliferative activity against human VCaP cells assessed as reduction in cell viability after 6 days by CellTiter-Glo assay. It is filed as functional. The settings on record: 144 h, time 6 day. The method in brief: (§2)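 LNCaP seeded at 1.5 × 10³ and VCaP at 4 × 10³ cells per well in 96-well plates. Cells grown in IMDM with 10% FBS and antibiotic-antimycotic at 37 °C, 5% CO2, with DMSO as vehicle. IC50 from nonlinear regression of log(inhibitor) versus response.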
Background: Cellular ATP, detected with luciferase, serves as a proxy for viable cell number.

Data set [3] can be described thus: Metabolic stability in mouse liver microsomes assessed as compound remaining at 1 uM after 30 mins in presence of NADPH-regenerating system. It is filed as ADME, Microsome. As to conditions: read-out: Stabilty. A digest of the protocol:
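Mouse liver microsomes at 0.5 mg protein/mL in 100 mM PBS, pH 7.4. Reaction started with NADPH-regenerating solution (1.3 mM NADP+, 3.3 mM glucose-6-phosphate, 0.4 U/mL G6PDH, 3.3 mM MgCl2). Incubated 30 min at 37 °C, stopped with ice-cold acetonitrile, centrifuged. Percent remaining reported as mean ± SD, n = 3.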
(Liver microsomes are a subcellular fraction often used to study metabolism.)

Data set [4] concerns the target T1, Protein cereblon/Androgen receptor. Briefly: Protac activity at CRBN/AR in human LNCaP cells assessed as AR degradation at 1 uM by Western blotting analysis relative to control. The format is cell-based. A digest of the protocol: as §1
Another data set has as its system LNCaP. Briefly: Antiproliferative activity against human LNCaP cells assessed as reduction in cell viability after 6 days by CellTiter-Glo assay. The format is functional. The settings on record: 144 h, time 6 day. A digest of the protocol:
as §2

T1 sequence (P10275 whole entry, looked up): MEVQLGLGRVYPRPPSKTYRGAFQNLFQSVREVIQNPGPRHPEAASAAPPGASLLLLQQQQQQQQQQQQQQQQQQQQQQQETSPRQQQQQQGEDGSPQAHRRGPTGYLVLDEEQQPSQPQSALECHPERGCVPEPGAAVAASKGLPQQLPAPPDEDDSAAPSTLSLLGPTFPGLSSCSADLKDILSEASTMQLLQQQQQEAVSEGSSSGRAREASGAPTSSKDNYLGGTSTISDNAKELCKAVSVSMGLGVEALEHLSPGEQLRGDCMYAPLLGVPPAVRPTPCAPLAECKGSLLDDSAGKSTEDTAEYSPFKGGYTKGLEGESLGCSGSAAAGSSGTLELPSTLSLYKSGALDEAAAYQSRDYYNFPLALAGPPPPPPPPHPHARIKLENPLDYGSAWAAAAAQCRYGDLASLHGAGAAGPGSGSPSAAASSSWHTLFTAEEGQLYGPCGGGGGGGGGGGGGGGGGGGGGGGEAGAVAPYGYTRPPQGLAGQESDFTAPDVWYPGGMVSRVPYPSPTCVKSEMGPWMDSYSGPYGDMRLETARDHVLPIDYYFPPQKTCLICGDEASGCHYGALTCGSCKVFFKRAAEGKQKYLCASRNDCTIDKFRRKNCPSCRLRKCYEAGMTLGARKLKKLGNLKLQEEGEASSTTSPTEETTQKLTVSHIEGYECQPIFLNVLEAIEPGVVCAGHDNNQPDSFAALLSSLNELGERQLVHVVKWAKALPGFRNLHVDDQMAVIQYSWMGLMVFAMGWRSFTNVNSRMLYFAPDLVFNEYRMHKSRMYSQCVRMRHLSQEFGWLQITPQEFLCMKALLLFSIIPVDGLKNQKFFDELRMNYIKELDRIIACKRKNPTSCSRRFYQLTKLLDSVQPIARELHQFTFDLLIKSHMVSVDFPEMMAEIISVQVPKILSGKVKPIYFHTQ
T1 sequence (Q96SW2 whole entry, looked up): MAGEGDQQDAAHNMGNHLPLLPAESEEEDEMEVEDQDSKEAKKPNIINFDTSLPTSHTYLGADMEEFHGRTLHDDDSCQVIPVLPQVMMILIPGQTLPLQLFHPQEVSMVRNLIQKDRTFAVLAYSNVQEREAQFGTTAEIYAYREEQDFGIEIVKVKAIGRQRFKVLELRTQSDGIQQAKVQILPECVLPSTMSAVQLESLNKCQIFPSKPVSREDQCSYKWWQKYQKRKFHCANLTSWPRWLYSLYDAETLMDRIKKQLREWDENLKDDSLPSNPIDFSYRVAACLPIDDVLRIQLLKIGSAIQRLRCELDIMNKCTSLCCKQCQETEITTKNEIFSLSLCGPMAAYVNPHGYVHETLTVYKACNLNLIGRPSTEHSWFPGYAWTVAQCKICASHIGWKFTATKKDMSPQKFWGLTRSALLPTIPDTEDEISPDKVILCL

`CC1(C)[C@H](NC(=O)c2ccc(N3CCN(CCOC4CCN(C(=O)CNc5ccc6nnn(C7CCC(=O)NC7=O)c(=O)c6c5)CC4)CC3)cc2)C(C)(C)[C@H]1Oc1ccc(C#N)c(Cl)c1` (some centres undefined): the Activity turned out to be 88% in data set [1], 77% in data set [2] and 95% in data set [4]. Further, the CC50 in the data set with VCaP amounted to 57 nM; in the data set on LNCaP, 852 nM. In addition, in data set [3], the remaining at 0.5 h, 1 µM was 31.2%.
As to `CC1(C)[C@H](NC(=O)c2ccc(N3CCN(CC4CCN(c5ccc6nnn(C7CCC(=O)NC7=O)c(=O)c6c5)CC4)CC3)cc2)C(C)(C)[C@H]1Oc1ccc(C#N)c(Cl)c1` (some centres undefined), the Activity turned out to be 95% in data set [1], 79% in data set [2] and 91% in data set [4]. Also, the CC50 in the data set with VCaP was found to be 81 nM; in the data set on LNCaP it was 259 nM. For the same compound, in data set [3], the remaining at 0.5 h, 1 µM was 71.7%.
In the case of `CC1(C)[C@H](NC(=O)c2ccc(N3CCN(C4CC5(CCN(C(=O)COc6ccc7nnn(C8CCC(=O)NC8=O)c(=O)c7c6)CC5)C4)CC3)cc2)C(C)(C)[C@H]1Oc1ccc(C#N)c(Cl)c1` (some centres undefined), the Activity was determined as 79% in data set [1], 60% in data set [2] and 77% in data set [4]. Moreover, the CC50 in the data set on VCaP amounted to 76 nM; in the data set with LNCaP, 196 nM. Further, the remaining at 0.5 h, 1 µM in data set [3] was 62.8%.
In the case of `CC1(C)[C@H](NC(=O)c2ccc(N3CCN(CCC4CCN(C(=O)C5CCN(c6ccc7nnn(C8CCC(=O)NC8=O)c(=O)c7c6)CC5)CC4)CC3)cc2)C(C)(C)[C@H]1Oc1ccc(C#N)c(Cl)c1` (some centres undefined), the figures for the Activity in data set [1], in data set [2] and in data set [4] were 99%, 77% and 93%, respectively. Also, the CC50 turned out to be 52 nM in the data set on VCaP and 316 nM in the data set with LNCaP. Besides, in data set [3], the remaining at 0.5 h, 1 µM was 93.7%.
In the case of `CC1(C)[C@H](NC(=O)c2ccc(N3CCN(CCC4CCN(C(=O)C5CN(c6ccc7nnn(C8CCC(=O)NC8=O)c(=O)c7c6)C5)CC4)CC3)cc2)C(C)(C)[C@H]1Oc1ccc(C#N)c(Cl)c1` (some centres undefined), the Activity in data set [1] was 96%; in data set [2], 74%; in data set [4], 84%. For the same compound, the CC50 with VCaP worked out at 37 nM; in the data set with LNCaP it was 538 nM. The remaining at 0.5 h, 1 µM in data set [3] was 92.9%.
As for `CC1(C)[C@H](NC(=O)c2ccc(N3CCN(CCC4CCN(C(=O)COc5ccc6nnn(C7CCC(=O)NC7=O)c(=O)c6c5)CC4)CC3)cc2)C(C)(C)[C@H]1Oc1ccc(C#N)c(Cl)c1` (some centres undefined), the Activity in data set [1] was 82%; in data set [2] it was 0%; in data set [4], 50%. In addition, the results for the CC50 with VCaP and with LNCaP were 46 nM and 3180 nM, respectively. Moreover, the remaining at 0.5 h, 1 µM in data set [3] was found to be 2.98%.
For the compound `CC1(C)[C@H](NC(=O)c2ccc(N3CCN(CC4CCN(C(=O)C5CCN(c6ccc7nnn(C8CCC(=O)NC8=O)c(=O)c7c6)CC5)CC4)CC3)cc2)C(C)(C)[C@H]1Oc1ccc(C#N)c(Cl)c1` (some centres undefined), the figures for the Activity in data set [1], in data set [2] and in data set [4] were 94%, 90% and 89%, respectively. Further, the figures for the CC50 in the data set with VCaP and with LNCaP were 45 nM and 108 nM, respectively. The remaining at 0.5 h, 1 µM in data set [3] is 74.3%.
Take `CC1(C)[C@H](NC(=O)c2ccc(N3CCN(CCOC4CCN(C(=O)C5CCN(c6ccc7nnn(C8CCC(=O)NC8=O)c(=O)c7c6)CC5)CC4)CC3)cc2)C(C)(C)[C@H]1Oc1ccc(C#N)c(Cl)c1` (some centres undefined): the Activity in data set [1] was found to be 98%; in data set [2], 72%; in data set [4] it was 92%. Besides, the CC50 in the data set on VCaP is 80 nM; in the data set with LNCaP it was 847 nM. In addition, in data set [3], the remaining at 0.5 h, 1 µM is 78.4%.
With `CC1(C)[C@H](NC(=O)c2ccc(N3CCN(CCC4CCN(C(=O)CNc5ccc6nnn(C7CCC(=O)NC7=O)c(=O)c6c5)CC4)CC3)cc2)C(C)(C)[C@H]1Oc1ccc(C#N)c(Cl)c1` (some centres undefined), the Activity in data set [1] came out at 83%; in data set [2] it was 7%; in data set [4] it was 87%. Also, the CC50 in the data set with VCaP amounted to 107 nM; in the data set on LNCaP it was 1090 nM. For the same compound, the remaining at 0.5 h, 1 µM in data set [3] was 0.56%.
